Data taken from ChEMBL document CHEMBL1926580, “Identification and development of 2,5-disubstituted oxadiazole as potential candidate for treatment of XDR and MDR tuberculosis” (2012).
Values after ≈ are worked out from the molar mass of the structure shown.

Legend:
[1] = tested on: Mycobacterium tuberculosis; experiment: Antitubercular activity against Mycobacterium tuberculosis H37Rv ATCC 27294 assessed as intracellular ATP level after 5 days by luminescence assay; format: functional
Method in brief: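 Growth inhibition of M. tuberculosis H37Rv reported as MIC50. Compounds were dissolved in 90% DMSO (stock), twofold serially diluted in duplicate to 10 concentrations, and spotted into 384-well plates. Assays were run at least twice.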

BHK-21 = experiment: Cytotoxicity against hamster BHK21 cells after 5 days; format: functional; details: Mesocricetus auratus, BHK-21, 120 h
Method in brief: (§1)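 HepG2 and BHK21 cells were seeded, incubated 24 h at 37 °C, then exposed to twofold serial dilutions of compound. The value is CC50 (50% cytotoxic concentration), from at least two independent assays.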

HepG2 = experiment: Cytotoxicity against human HepG2 cells after 5 days; format: functional; details: HepG2, 120 h; method in brief: as §1
[2] = tested on: Mycobacterium tuberculosis; experiment: Antimycobacterial activity against clinical isolate of Mycobacterium tuberculosis TN675 assessed as intracellular ATP level after 5 days by luminescence assay; format: functional; details: TN675, 120 h
[3] = tested on: Mycobacterium tuberculosis; experiment: Antimycobacterial activity against Mycobacterium tuberculosis TN913 assessed as intracellular ATP level after 5 days by luminescence assay; format: functional; details: TN913, 120 h
[4] = tested on: Mycobacterium tuberculosis; experiment: Antimycobacterial activity against clinical isolate Mycobacterium tuberculosis TN994 assessed as intracellular ATP level after 5 days by luminescence assay; format: functional; details: TN994, 120 h
[5] = tested on: Mycobacterium tuberculosis; experiment: Antimycobacterial activity against Mycobacterium tuberculosis TN1008 assessed as intracellular ATP level after 5 days by luminescence assay; format: functional; details: TN1008, 120 h
[6] = tested on: Mycobacterium tuberculosis; experiment: Antimycobacterial activity against Mycobacterium tuberculosis TN1037 assessed as intracellular ATP level after 5 days by luminescence assay; format: functional; details: TN1037, 120 h
[7] = tested on: Mycobacterium tuberculosis; experiment: Antimycobacterial activity against Mycobacterium tuberculosis TN1040 assessed as intracellular ATP level after 5 days by luminescence assay; format: functional; details: TN1040, 120 h
[8] = tested on: Mycobacterium tuberculosis; experiment: Antimycobacterial activity against Mycobacterium tuberculosis TN1051 assessed as intracellular ATP level after 5 days by luminescence assay; format: functional; details: TN1051, 120 h
[9] = tested on: Mycobacterium tuberculosis; experiment: Antimycobacterial activity against Mycobacterium tuberculosis TN1082 assessed as intracellular ATP level after 5 days by luminescence assay; format: functional; details: TN1082, 120 h
[10] = tested on: Mycobacterium tuberculosis; experiment: Antimycobacterial activity against Mycobacterium tuberculosis TN2351 assessed as intracellular ATP level after 5 days by luminescence assay; format: functional; details: TN2351, 120 h
[11] = tested on: Mycobacterium tuberculosis; experiment: Antimycobacterial activity against Mycobacterium tuberculosis TN2524 assessed as intracellular ATP level after 5 days by luminescence assay; format: functional; details: TN2524, 120 h
[12] = tested on: Mycobacterium tuberculosis; experiment: Antimycobacterial activity against Mycobacterium tuberculosis TN3183 assessed as intracellular ATP level after 5 days by luminescence assay; format: functional; details: TN3183, 120 h
[13] = tested on: Mycobacterium tuberculosis; experiment: Antimycobacterial activity against Mycobacterium tuberculosis TN3979 assessed as intracellular ATP level after 5 days by luminescence assay; format: functional; details: TN3979, 120 h
[14] = tested on: Mycobacterium tuberculosis; experiment: Antimycobacterial activity against Mycobacterium tuberculosis TN4259 assessed as intracellular ATP level after 5 days by luminescence assay; format: functional; details: TN4259, 120 h
[15] = tested on: Mycobacterium tuberculosis; experiment: Antimycobacterial activity against Mycobacterium tuberculosis AH9584 assessed as intracellular ATP level after 5 days by luminescence assay; format: functional; details: AH9584, 120 h
[16] = tested on: Mycobacterium tuberculosis; experiment: Antimycobacterial activity against Mycobacterium tuberculosis BE11677 assessed as intracellular ATP level after 5 days by luminescence assay; format: functional; details: BE11677, 120 h
[17] = tested on: Mycobacterium tuberculosis; experiment: Antimycobacterial activity against Mycobacterium tuberculosis E8133 assessed as intracellular ATP level after 5 days by luminescence assay; details: E8133, 120 h
[18] = tested on: Mycobacterium tuberculosis; experiment: Antimycobacterial activity against Mycobacterium tuberculosis W4 assessed as intracellular ATP level after 5 days by luminescence assay; format: functional; details: W4, 120 h
[19] = Mycobacterium tuberculosis, H37Rv ATCC 27294, 120 h

Compound	MBC90 [1] [µM]	MIC50 [1, 19] [µM]	CC50 (BHK-21) [µM]	CC50 (HepG2) [µM]	other results
ClCCCSc1nnc(COc2ccc(Cl)cc2Cl)o1	2.5 (≈ 0.884 µg/mL)	0.65 (≈ 0.23 µg/mL)	> 50	> 50	
CCCSc1nnc(COc2ccc(Cl)cc2Cl)o1	2.5 (≈ 0.798 µg/mL)	0.63 (≈ 0.201 µg/mL)	13.8	19.3	
O=C(CCl)Sc1nnc(COc2ccc(Cl)cc2Cl)o1		> 20			
ClCCCSc1nnc(Cc2ccc(Cl)cc2Cl)o1	5 (≈ 1.69 µg/mL)	1.42 (≈ 0.479 µg/mL)	> 50	> 50	
CCCSc1nnc(Cc2ccc(Cl)cc2Cl)o1	5 (≈ 1.52 µg/mL)	1.19 (≈ 0.361 µg/mL)	> 50	> 50	
O=C(CCl)Sc1nnc(Cc2ccc(Cl)cc2Cl)o1		9.67 (≈ 3.26 µg/mL)			
O=[N+]([O-])c1cccc(OCc2nnc(SCCCCl)o2)c1		11.7 (≈ 3.86 µg/mL)	> 50	> 50	
CCCSc1nnc(COc2cccc([N+](=O)[O-])c2)o1		8.52 (≈ 2.52 µg/mL)	> 50	> 50	
O=C(CCl)Sc1nnc(COc2cccc([N+](=O)[O-])c2)o1		> 20			
O=[N+]([O-])c1cccc(Cc2nnc(SCCCCl)o2)c1		7.48 (≈ 2.35 µg/mL)	> 50	> 50	
CCCSc1nnc(Cc2cccc([N+](=O)[O-])c2)o1		6.81 (≈ 1.9 µg/mL)	> 50	> 50	
O=C(CCl)Sc1nnc(Cc2cccc([N+](=O)[O-])c2)o1		> 20			
NNC(=O)c1ccncc1 [ISONIAZID]		0.03 (≈ 0.00411 µg/mL)			MIC [1, 19]: 0.03 µg/mL (≈ 0.219 µM); MIC [2]: 0.03 µg/mL (≈ 0.219 µM); MIC [3]: 0.03 µg/mL (≈ 0.219 µM); MIC [4]: 0.03 µg/mL (≈ 0.219 µM); MIC [5]: 0.06 µg/mL (≈ 0.438 µM); MIC [6]: 0.03 µg/mL (≈ 0.219 µM); MIC [7]: 0.03 µg/mL (≈ 0.219 µM); MIC [8]: 0.03 µg/mL (≈ 0.219 µM); MIC [9]: 0.03 µg/mL (≈ 0.219 µM); MIC [10]: 0.06 µg/mL (≈ 0.438 µM); MIC [11]: 0.06 µg/mL (≈ 0.438 µM); MIC [12]: 0.03 µg/mL (≈ 0.219 µM); MIC [13]: 0.06 µg/mL (≈ 0.438 µM); MIC [14]: 0.03 µg/mL (≈ 0.219 µM); MIC [15]: 0.19 µg/mL (≈ 1.39 µM); MIC [16]: 0.2 µg/mL (≈ 1.46 µM); MIC [17]: 0.08 µg/mL (≈ 0.583 µM); MIC [18]: 0.03 µg/mL (≈ 0.219 µM)
